Results published in ChEMBL document CHEMBL3112535, “Undesired versus designed enzymatic cleavage of linkers for liver targeting” (Bioorg Med Chem Lett, 2014).

Legend:
carboxylesterase-2 = biological target: T1, carboxylesterase-2 (Homo sapiens, UniProt O00748); experiment: (§1) Metabolic stability of the compound in human intestinal microsomes assessed as carboxylesterase-2-mediated hydrolysis by measuring half life in absence of NADPH; format: ADME, Intestine; conditions: intestinal microsomes
T1 sequence (O00748 whole entry): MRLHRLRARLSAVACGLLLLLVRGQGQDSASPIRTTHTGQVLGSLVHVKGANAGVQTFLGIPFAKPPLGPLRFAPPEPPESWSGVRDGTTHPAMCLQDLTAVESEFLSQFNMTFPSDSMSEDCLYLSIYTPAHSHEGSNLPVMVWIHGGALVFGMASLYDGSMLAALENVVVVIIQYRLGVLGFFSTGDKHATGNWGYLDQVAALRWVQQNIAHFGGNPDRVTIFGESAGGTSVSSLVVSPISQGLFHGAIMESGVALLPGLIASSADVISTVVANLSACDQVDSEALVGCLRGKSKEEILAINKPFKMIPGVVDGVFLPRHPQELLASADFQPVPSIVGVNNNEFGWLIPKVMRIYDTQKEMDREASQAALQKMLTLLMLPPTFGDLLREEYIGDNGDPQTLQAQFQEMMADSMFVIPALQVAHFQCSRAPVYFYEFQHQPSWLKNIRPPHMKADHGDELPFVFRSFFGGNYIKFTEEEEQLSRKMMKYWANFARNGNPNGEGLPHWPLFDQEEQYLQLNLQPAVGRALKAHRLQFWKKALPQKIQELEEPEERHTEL
Outline: (§2)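 Pooled mixed-gender human liver (N = 50) or intestinal (N = 6) microsomes at 0.5 or 0.76 mg/mL final, in 100 mM potassium phosphate pH 7.4, prewarmed 5 min at 37 °C. Substrate 1 µM, n = 2, final DMSO 0.025% and acetonitrile 0.98%. Aliquots taken over 0–60 min into acetonitrile with terfenadine internal standard. Parent loss by LC–MS/MS. CLint = 0.693·(mL incubation)/(t1/2·protein concentration).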

carboxylesterase-1 = biological target: T2, carboxylesterase-1 (Homo sapiens, UniProt P23141); experiment: (§3) Metabolic stability of the compound in human liver microsomes assessed as carboxylesterase-1-mediated hydrolysis by measuring half life in absence of NADPH; format: ADME; conditions: liver microsomes; outline: as §2
T2 sequence (P23141 whole entry): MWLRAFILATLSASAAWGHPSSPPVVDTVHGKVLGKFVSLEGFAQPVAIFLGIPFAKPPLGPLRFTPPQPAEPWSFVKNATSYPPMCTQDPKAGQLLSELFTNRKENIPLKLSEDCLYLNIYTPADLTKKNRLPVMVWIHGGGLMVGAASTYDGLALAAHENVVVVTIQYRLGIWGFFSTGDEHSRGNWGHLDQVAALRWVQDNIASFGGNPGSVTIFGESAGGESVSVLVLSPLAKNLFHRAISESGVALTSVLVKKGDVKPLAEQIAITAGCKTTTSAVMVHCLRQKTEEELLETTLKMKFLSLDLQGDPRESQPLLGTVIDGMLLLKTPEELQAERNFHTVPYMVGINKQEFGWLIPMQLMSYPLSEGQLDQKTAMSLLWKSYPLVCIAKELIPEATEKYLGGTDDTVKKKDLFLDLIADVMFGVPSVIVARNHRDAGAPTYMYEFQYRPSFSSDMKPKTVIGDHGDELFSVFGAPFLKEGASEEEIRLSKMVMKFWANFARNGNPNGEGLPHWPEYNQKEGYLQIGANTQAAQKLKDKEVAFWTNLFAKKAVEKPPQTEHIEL

Liver carboxylesterase 1 [1] = biological target: T3, Liver carboxylesterase 1 (Homo sapiens, UniProt P23141); experiment: Metabolic stability of the compound in human liver microsomes assessed as carboxylesterase-1-mediated hydrolysis by measuring intrinsic clearance at 1 uM in absence of NADPH; format: ADME; outline: as §2
T3 sequence (P23141 whole entry): T2 sequence (P23141 whole entry)

Cocaine esterase [2] = biological target: T4, Cocaine esterase (Homo sapiens, UniProt O00748); experiment: Metabolic stability of the compound in human intestinal microsomes assessed as carboxylesterase-2-mediated hydrolysis by measuring intrinsic clearance at 1 uM in absence of NADPH; format: ADME, Intestine; outline: as §2
T4 sequence (O00748 whole entry): T1 sequence (O00748 whole entry)

Cocaine esterase [3] = biological target: T4, Cocaine esterase; experiment: as §1; format: ADME, Intestine; conditions: microsomes; outline: as §2
Liver carboxylesterase 1 [4] = biological target: T3, Liver carboxylesterase 1; experiment: Metabolic stability of the compound assessed as recombinant carboxylesterase-1 (unknown origin)-mediated hydrolysis after 60 mins; format: ADME; conditions: 1 h
Outline: (§4)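 Metabolite identification. Substrate at 10 µM final (DMSO stock diluted in acetonitrile) incubated 1 h at 37 °C, pH 7.4, n = 1, with one of: recombinant CE-1 bactosomes, recombinant CE-2 bactosomes, control E. coli cytosol, or human liver or intestinal microsomes. Quench in acetonitrile, centrifuge, dry supernatant under nitrogen, reconstitute in mobile phase. Metabolite formation read by LC–MS/MS.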

Liver carboxylesterase 1 [5] = biological target: T3, Liver carboxylesterase 1; experiment: as §3; format: ADME; conditions: microsomes; outline: as §2
Cocaine esterase [6] = biological target: T4, Cocaine esterase; experiment: Metabolic stability of the compound assessed as recombinant carboxylesterase-2 (unknown origin)-mediated hydrolysis after 60 mins; format: ADME; conditions: 1 h; outline: as §4

half-life (carboxylesterase-2) | half-life (carboxylesterase-1) | CLint (Liver carboxylesterase 1 [1]) | CL (Cocaine esterase [2]) | t1/2 (Cocaine esterase [3]) | Stability (Liver carboxylesterase 1 [4]) | t1/2 (Liver carboxylesterase 1 [5]) | Stability (Cocaine esterase [6]) | SMILES
6.3 min | 17 min | 82 µL/min/mg | 220 µL/min/mg |  |  |  |  | COC(=O)NCCCC(CC(C)C)C(=O)Oc1ccc(Oc2ccc(CN(Cc3ccccc3)c3cccc(NS(C)(=O)=O)c3C)cc2)cc1 (centres undefined)
 |  | 770 µL/min/mg | 1900 µL/min/mg | 0.73 min | Stable | 1.8 min | Unstable | C#CCC(CCCNC(=O)OC)C(=O)OCCOc1ccc(Oc2ccc(CN(Cc3ccccc3)c3cccc(NS(C)(=O)=O)c3C)cc2)cc1 (centres undefined)
 |  | 550 µL/min/mg | 1700 µL/min/mg | 0.84 min |  | 2.5 min |  | C#CCC(CCCNC(=O)OC)C(=O)Oc1ccc(Oc2ccc(CN(Cc3ccccc3)c3cccc(NS(C)(=O)=O)c3C)cc2)cc1 (centres undefined)
 |  | 1000 µL/min/mg | 2600 µL/min/mg | 0.53 min |  | 1.3 min |  | COC(=O)NCCCC(C)C(=O)Oc1ccc(Oc2ccc(CN(Cc3ccccc3)c3cccc(NS(C)(=O)=O)c3C)cc2)cc1 (centres undefined)
 |  | 170 µL/min/mg | 240 µL/min/mg | 3.8 min | Stable | 5.3 min | Unstable | COC(=O)NCCCC(Cc1cn(Cc2ccccc2)nn1)C(=O)OCCOc1ccc(Oc2ccc(CN(Cc3ccccc3)c3cccc(NS(C)(=O)=O)c3C)cc2)cc1 (centres undefined)

Second part, the compound before the results:

SMILES | half-life (carboxylesterase-2) | half-life (carboxylesterase-1) | CLint (Liver carboxylesterase 1 [1]) | CL (Cocaine esterase [2]) | t1/2 (Cocaine esterase [3]) | Stability (Liver carboxylesterase 1 [4]) | t1/2 (Liver carboxylesterase 1 [5]) | Stability (Cocaine esterase [6])
COC(=O)NCCCC(C)(Cc1ccccc1)C(=O)Oc1ccc(Oc2ccc(CN(Cc3ccccc3)c3cccc(NS(C)(=O)=O)c3C)cc2)cc1 (centres undefined) |  |  | 19 µL/min/mg | 43 µL/min/mg | 32 min | Stable | 73 min | Unstable
COC(=O)NCCCC(Cc1cn(Cc2ccccc2)nn1)C(=O)Oc1ccc(Oc2ccc(CN(Cc3ccccc3)c3cccc(NS(C)(=O)=O)c3C)cc2)cc1 (centres undefined) |  |  | 140 µL/min/mg | 480 µL/min/mg | 1.9 min | Stable | 6.7 min | Unstable
COC(=O)NCCCC(Cc1ccccc1)C(=O)Oc1ccc(Oc2ccc(CN(Cc3ccccc3)c3cccc(NS(C)(=O)=O)c3C)cc2)cc1 (centres undefined) |  |  | 73 µL/min/mg | 140 µL/min/mg | 9.9 min |  | 19 min | 
COC(=O)NCCCC(C)(C)C(=O)Oc1ccc(Oc2ccc(CN(Cc3ccccc3)c3cccc(NS(C)(=O)=O)c3C)cc2)cc1 |  |  | 240 µL/min/mg | 1000 µL/min/mg | 1.4 min |  | 5.7 min | 
